Here are results for two compounds from ChEMBL document CHEMBL2413032, “Synthesis and evaluation of 1-[2-(4-[(11)C]methoxyphenyl)phenyl]piperazine for imaging of the serotonin 5-HT7 receptor in the rat brain” (Bioorg Med Chem, 2013).

Calls of active or inactive are those of the source. No cut-off for these calls is given here.

The target of series [1] is T1, 5-hydroxytryptamine receptor 1A (Rattus norvegicus) (UniProt P19327).
T1 sequence (whole entry): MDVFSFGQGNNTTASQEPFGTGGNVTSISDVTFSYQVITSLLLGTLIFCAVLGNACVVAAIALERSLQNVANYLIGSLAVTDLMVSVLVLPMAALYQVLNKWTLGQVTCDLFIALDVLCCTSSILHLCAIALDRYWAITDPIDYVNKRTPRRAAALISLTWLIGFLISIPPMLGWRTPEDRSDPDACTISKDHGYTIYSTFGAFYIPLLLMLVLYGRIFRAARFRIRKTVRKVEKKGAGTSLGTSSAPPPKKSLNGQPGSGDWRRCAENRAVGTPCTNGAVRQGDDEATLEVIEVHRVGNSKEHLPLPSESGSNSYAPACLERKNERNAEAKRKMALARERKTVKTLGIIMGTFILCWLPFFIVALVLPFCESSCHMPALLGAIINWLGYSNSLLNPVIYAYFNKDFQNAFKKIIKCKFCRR
Kind of series: Binding affinity to 5-HT1A in Sprague-Dawley rat frontal cortex after 30 mins by autoradiography. The series is classed as tissue-based.

Series [2] deals with T1, 5-hydroxytryptamine receptor 1A (Rattus norvegicus). Kind of series: Binding affinity to 5-HT1A in Sprague-Dawley rat hippocampus after 30 mins by autoradiography. The series is classed as tissue-based.
Series [3] addresses 5-hydroxytryptamine receptor 7 (Rattus norvegicus) (UniProt P32305). Kind of series: Binding affinity to 5-HT7 in Sprague-Dawley rat brain assessed as reduction in total radioactivity at 1 nM after 30 mins by autoradiography in presence of unlabelled compound. The note with it: tested as the 11C-labelled form. The method in brief: (§1)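 Frozen sagittal male Sprague–Dawley rat brain sections were preincubated 3 × 5 min in 50 mM Tris–HCl, pH 7.4, at room temperature. They were then incubated 30 min at room temperature in fresh buffer with 1 nM [11C]tracer, alone or with unlabeled ligand or SB269970 added to define specific binding. Sections were washed 3 × 5 min in cold buffer, dipped in cold water and air-dried. Imaging-plate photo-stimulated luminescence was read in regions of interest; n = 4.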

Series [4] deals with T1, 5-hydroxytryptamine receptor 1A (Rattus norvegicus). Kind of series: Binding affinity to 5-HT1A in Sprague-Dawley rat hippocampus at 1 nM after 30 mins by autoradiography. The series is classed as tissue-based. The note with it: tested as the 11C-labelled form.
Series [5] has as its target 5-hydroxytryptamine receptor 7 (Rattus norvegicus) (UniProt P32305). The experiment in a line: Binding affinity to 5-HT7 in Sprague-Dawley rat pons/medulla at 1 nM after 30 mins by autoradiography. To be noted: tested as the 11C-labelled form. The method in brief:
as §1

The target is the same in series [6]. The experiment in a line: Binding affinity to 5-HT7 in Sprague-Dawley rat brain assessed as reduction in total radioactivity at 1 nM after 30 mins by autoradiography in presence of SB269970. The note with it: tested as the 11C-labelled form. The method in brief: as §1
For series [7] the target is unchanged. Kind of series: Binding affinity to 5-HT7 in Sprague-Dawley rat straitum at 1 nM after 30 mins by autoradiography. To be noted: tested as the 11C-labelled form. The method in brief: as §1
Series [8] shares this target. The experiment in a line: Binding affinity to 5-HT7 in Sprague-Dawley rat thalamus at 1 nM after 30 mins by autoradiography. The note with it: tested as the 11C-labelled form. The method in brief: as §1
Series [9] deals with T1, 5-hydroxytryptamine receptor 1A (Rattus norvegicus). The experiment in a line: Binding affinity to 5-HT1A in Sprague-Dawley rat cerebral cortex at 1 nM after 30 mins by autoradiography. Type of series: tissue-based. To be noted: tested as the 11C-labelled form.
The target in series [10] is 5-hydroxytryptamine receptor 7 (Rattus norvegicus, UniProt P32305). Kind of series: Binding affinity to 5-HT7 in rat brain. The series is classed as tissue-based.
The target in series [11] is 5-hydroxytryptamine receptor 7 (Rattus norvegicus) (UniProt P32305). Kind of series: Binding affinity to 5-HT7 in Sprague-Dawley rat cerebellum at 1 nM after 30 mins by autoradiography. The note with it: tested as the 11C-labelled form. The essentials: as §1
Series [12] is described as follows: Drug metabolism in Sprague-Dawley rat plasma assessed as intact form at 0.07 to 0.11 nmol, iv after 15 mins by HPLC analysis. The series is classed as ADME, organism-based. The note with it: read-out: Stability. The essentials: (§2)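 At 15 and 60 min after intravenous tracer, rat plasma and brain were taken. Brain was homogenized in ice-cold MeCN/H2O (1:1) and centrifuged 15,000 rpm, 2 min, 4 °C. Supernatants were run on radio-HPLC (C18, 4.6 × 250 mm; MeCN/H2O/TFA 4/6/0.05; 1.0 mL/min). Intact fraction = decay-corrected tracer peak area / total peak area × 100.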

For series [13], the system named is Brain. The experiment in a line: Biodistribution in Sprague-Dawley rat brain at 0.07 to 0.11 nmol, iv after 3 to 5 mins by HPLC analysis. The series is classed as ADME, organism-based. The note with it: in vivo. The method in brief: (§3)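 Small-animal PET in male Sprague–Dawley rats (220–240 g, 7 weeks) under isoflurane (5% induction, 1–2% maintenance). A 90-min 3D list-mode emission scan (350–750 keV) started immediately after intravenous tracer injection, framed 4 × 1, 8 × 2, 14 × 5 min. Regional uptake was decay-corrected to injection time and expressed as SUV normalized to injected radioactivity and body weight; n = 3.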

The subject of series [14] is Brain. The experiment in a line: Biodistribution in Sprague-Dawley rat brain at 0.07 to 0.11 nmol, iv after 90 mins by HPLC analysis. The series is classed as ADME, organism-based. The note with it: in vivo, 1.5 h. The method in brief:
as §3

Series [15] can be described thus: n-Octanol-sodium phosphate buffer partition coefficient, log D of the compound at pH 7.4 by shake flask method. The series is classed as physicochemical. The method in brief:
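Shake flask: [11C]tracer (about 150,000 cpm) was mixed with n-octanol (3.0 g) and 0.1 M sodium phosphate-buffered saline, pH 7.40 (3.0 g). The mix was vortexed 3 min at room temperature and centrifuged 3500 rpm for 5 min; n = 3.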

The test system of series [16] is Rattus norvegicus. Kind of series: Biodistribution in Sprague-Dawley rat frontal cortex assessed as increase in uptake at 0.07 to 0.11 nmol, iv pre-treated with 3 mg/kg of SB269970 measured up to 90 mins by HPLC analysis relative to control. Type of series: ADME, organism-based. Also on record: dose 3 mg/kg, route intravenous. To be noted: in vivo. The method in brief: (§4)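 PET blocking study in male Sprague–Dawley rats under isoflurane. SB269970 3 mg/kg, in saline with 10% ethanol and 5% polysorbate 80, was given 1 min before intravenous tracer. A 90-min 3D list-mode scan (350–750 keV) followed. Regional decay-corrected SUV time-activity curves were compared with baseline animals; n = 3 per group.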

The subject of series [17] is Thalamus. Kind of series: Biodistribution in Sprague-Dawley rat thalamus assessed as increase in uptake at 0.07 to 0.11 nmol, iv pre-treated with 3 mg/kg of SB269970 measured up to 90 mins by HPLC analysis relative to control. Also on record: dose 3 mg/kg, route intravenous. Type of series: ADME, organism-based. To be noted: in vivo. The essentials: as §4
The test system of series [18] is Hippocampus. The experiment in a line: Biodistribution in Sprague-Dawley rat hippocampus assessed as increase in uptake at 0.07 to 0.11 nmol, iv pre-treated with 3 mg/kg of SB269970 measured up to 90 mins by HPLC analysis relative to control. The series is classed as ADME, organism-based. More on the design: dose 3 mg/kg, route intravenous. The note with it: in vivo. The method in brief:
as §4

A short description of series [19]: Drug metabolism in Sprague-Dawley rat plasma assessed as intact form at 0.07 to 0.11 nmol, iv after 60 mins by HPLC analysis. Type of series: ADME, organism-based. To be noted: read-out: Stability. The essentials: as §2
Series [20] in a line: Drug metabolism in Sprague-Dawley rat brain assessed as intact form at 0.07 to 0.11 nmol, iv after 60 mins by HPLC analysis. Type of series: ADME, organism-based. The note with it: read-out: Stability. The method in brief: as §2
Series [21] has as its system Cerebellum. Kind of series: Biodistribution in Sprague-Dawley rat cerebellum assessed as increase in uptake at 0.07 to 0.11 nmol, iv pre-treated with 3 mg/kg of SB269970 measured up to 90 mins by HPLC analysis relative to control. More on the design: dose 3 mg/kg, route intravenous. The series is classed as ADME, organism-based. The note with it: in vivo. The essentials:
as §4

Series [22] can be described thus: Drug metabolism in Sprague-Dawley rat brain assessed as intact form at 0.07 to 0.11 nmol, iv after 15 mins by HPLC analysis. Type of series: ADME, organism-based. To be noted: read-out: Stability. The method in brief:
as §2

Sequence of 5-hydroxytryptamine receptor 7 (Rattus norvegicus) (P32305 whole entry): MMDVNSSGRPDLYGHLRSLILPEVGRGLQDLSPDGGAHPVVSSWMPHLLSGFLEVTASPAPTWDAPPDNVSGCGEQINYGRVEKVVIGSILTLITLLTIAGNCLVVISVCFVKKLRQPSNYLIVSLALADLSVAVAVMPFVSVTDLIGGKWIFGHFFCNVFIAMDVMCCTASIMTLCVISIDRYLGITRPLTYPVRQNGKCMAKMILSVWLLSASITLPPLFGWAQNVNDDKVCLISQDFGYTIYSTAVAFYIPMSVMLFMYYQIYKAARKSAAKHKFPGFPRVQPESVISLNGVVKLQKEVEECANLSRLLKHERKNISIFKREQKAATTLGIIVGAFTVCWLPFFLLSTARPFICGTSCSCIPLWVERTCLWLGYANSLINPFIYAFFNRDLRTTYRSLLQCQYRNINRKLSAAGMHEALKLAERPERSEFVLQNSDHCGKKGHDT
Sequence of 5-hydroxytryptamine receptor 7 (P32305 whole entry): as above

In general, Ki refers to the dissociation constant of the complex between target and ligand, obtained from inhibition or displacement. Read a high Ki as weaker binding. For the compound `COc1ccc(-c2ccccc2N2CCNCC2)cc1`, the Bmax in series [1] and in series [2] was 5 nM each time. In addition, the outcome in [3], in series [4], in series [6] and in [9] was inactive. Besides, the result in series [5], in [7], in series [8] and in series [11] was Active. This compound returned a Ki in [10] of 2.6 nM.
The term logD denotes the decadic logarithm of the distribution of all forms, ionised or not, between an organic phase and buffer at a given pH. Low readings indicate a more hydrophilic compound, high ones a more lipophilic compound. Turning to `[11CH3]Oc1ccc(-c2ccccc2N2CCNCC2)cc1`, the remaining at 0.25 h in series [12] stood at 51%; in series [22], 91%. In addition, the SUV in series [13] amounted to 1.2. The same compound came in with a Drug uptake in series [14] of 20%. In series [15], this compound displayed a pH-dependent lipophilicity (logD) of 1.67. Moreover, the “fold change (FC)” value in series [16], in [17], in [18] and in series [21] was 2 in each case. Moreover, the remaining at 1 h in series [19] came to 30%; in series [20], 69%.
